Experiment [1] in a line: Inhibition of Influenza B virus (B/Yokohama/UT2203/2005)) neuraminidase N294S mutant after 30 mins by fluorescence analysis. Summed up:
(§1)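 Virus NA source was mixed with compound in 32.5 mM MES-NaOH pH 6.5 with 4 mM CaCl2 and preincubated 10 min at room temperature. Reaction ran 30 min at room temperature with 100 μM (final) 4-MU-NANA. Fluorescence was read at ex 360/em 460 nm, in triplicate. IC50 came from linear regression of residual activity against log concentration, using concentrations giving 10–90% residual activity.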

The nature of experiment [2]: Inhibition of Influenza B virus (B/Yokohama/UT3318/2005)) neuraminidase N294S mutant after 30 mins by fluorescence analysis. The gist of the method:
as §1

`CC(=O)N[C@H]1[C@H]([C@H](O)[C@H](O)CO)OC(C(=O)O)=C[C@@H]1NC(=N)N` [ZANAMIVIR]: the IC50 in experiment [1] was found to be 0.0336 µM; in experiment [2], 0.02 µM.
The corresponding values for `CO[C@@H]([C@@H]1OC(C(=O)O)=C[C@H](NC(=N)N)[C@H]1NC(C)=O)[C@H](O)CO` [LANINAMIVIR] are 0.0489 µM and 0.0302 µM.

One may read the IC50 as the concentration at which inhibition is half-maximal. Low values mean greater potency, high ones weaker potency.
